# Measurements reported in ChEMBL document CHEMBL3813647, “Discovery of an Orally Active and Liver-Targeted Prodrug of 5-Fluoro-2'-Deoxyuridine for the Treatment of Hepatocellular Carcinoma” (J Med Chem, 2016).
# Legend:
# Mus musculus [1] = experiment: Toxicity in KM mouse assessed as damage to spleen at 2 to 3 g/kg, administered through oral gavage after 15 days; settings: in vivo, 360 h
# Plasma [2] = experiment: AUC (infinity) in Sprague-Dawley rat plasma assessed as FDUR formation at 52.17 mg/kg administered through oral gavage measured up to 24 hrs by HPLC-MS/MS analysis; format: ADME, organism-based; set-up: dose 52.17 mg/kg, time infinity, route oral; settings: in vivo
# Summary of the method: (§1)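 Male Sprague-Dawley rats (220 ± 20 g), single gavage of 0.096 mmol/kg. FDUR was dosed in H2O; the prodrugs were dosed in 20% hydroxypropyl-β-cyclodextrin. n = 3 per time point, sampled at 0.25–24 h. Plasma (EDTA-K2, cardiac puncture) and freeze-clamped liver were homogenized in 20 mM EDTA-K2/70% MeOH. Analytes measured by HPLC-MS/MS in ESI negative mode.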
# Liver [3] = experiment: Drug metabolism in Sprague-Dawley rat liver S9 fraction assessed as (S)-2-((R)-(((2R,3S,5R)-5-(5-fluoro-2,4-dioxo-3,4-dihydropyrimidin-1(2H)-yl)-3-hydroxytetrahydrofuran-2-yl)methoxy)(2-methylbenzyloxy)phosphorylamino)propanoate formation at 20 ug/mL after 20 mins by HPLC-MS/MS analysis; format: ADME, subcellular; settings: s9, 20 min, TDE = time-dependent effect
# Summary of the method: (§2)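 Rat liver S9 (10 mg/mL) incubated with compound at 20 μg/mL. Parent, intermediate A and FdUMP followed over time by HPLC-MS/MS. Negative control run without NADPH.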
# Liver [4] = experiment: Drug metabolism in Sprague-Dawley rat liver S9 fraction assessed as FdUMP formation at 20 ug/mL preincubated for 5 mins followed by NADPH addition measured at 20 mins by HPLC-MS/MS analysis; format: ADME, subcellular; settings: s9, 20 min
# Summary of the method: as §2
# [5] = Ratio of FdUMP AUC (infinity) in Sprague-Dawley rat liver to FDUR AUC (infinity) in Sprague-Dawley rat plasma at 52.17 mg/kg administered through oral gavage; format: ADME, organism-based; settings: in vivo
# Summary of the method: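 Male Sprague-Dawley rats (220 20 g), single gavage of 0.096 mmol/kg prodrug in 20% hydroxypropyl-β-cyclodextrin. Blood by cardiac puncture under isoflurane and liver at 0.25–24 h, n = 3 per time point. Liver freeze-clamped and homogenized in 20 mM EDTA-K2/70% MeOH. FdUMP (liver) and FDUR (plasma) by HPLC-MS/MS, negative ESI. Index = AUC(inf) liver FdUMP / AUC(inf) plasma FDUR.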
# [6] = Half life in rat plasma by HPLC analysis; format: ADME, cell-free
# Summary of the method: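 Rat plasma, 37 °C. Compound added from a 2.5 mM stock, sampled at 0–24 h, quenched with MeOH. Analyzed by HPLC-UV at 267 nm (C8 column, MeOH:H2O 68:32). Triplicate samples.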
# Liver [7] = experiment: Cmax in Sprague-Dawley rat liver assessed as 5-FU formation at 52.17 mg/kg administered through oral gavage measured up to 24 hrs by HPLC-MS/MS analysis; format: ADME, organism-based; set-up: dose 52.17 mg/kg, route oral; settings: in vivo
# Summary of the method: as §1
# Mus musculus [8] = experiment: Toxicity in KM mouse implanted with mouse H22 cells assessed as body weight level at 65 mg/kg administered daily through oral gavage after 8 days (reference value: 21.7 to 22.3 g); format: organism-based; settings: in vivo, 192 h
# Plasma [9] = experiment: Cmax in Sprague-Dawley rat plasma assessed as FDUR formation at 52.17 mg/kg administered through oral gavage measured up to 24 hrs by HPLC-MS/MS analysis; format: ADME, organism-based; set-up: dose 52.17 mg/kg, route oral; settings: in vivo
# Summary of the method: as §1
# [10] = Ratio of metabolite A AUC (infinity) in Sprague-Dawley rat liver to (S)-2-((R)-(((2R,3S,5R)-5-(5-fluoro-2,4-dioxo-3,4-dihydropyrimidin-1(2H)-yl)-3-hydroxytetrahydrofuran-2-yl)methoxy)(2-methylbenzyloxy)phosphorylamino)propanoate AUC (infinity) in Sprague-Dawley rat plasma at 52.17 mg/kg administered through oral gavage; format: ADME, organism-based; settings: in vivo
# Plasma [11] = experiment: AUC (infinity) in Sprague-Dawley rat plasma assessed as (S)-2-((R)-(((2R,3S,5R)-5-(5-fluoro-2,4-dioxo-3,4-dihydropyrimidin-1(2H)-yl)-3-hydroxytetrahydrofuran-2-yl)methoxy)(2-methylbenzyloxy)phosphorylamino)propanoate formation at 52.17 mg/kg administered through oral gavage measured up to 24 hrs by HPLC-MS/MS analysis; format: ADME, organism-based; set-up: dose 52.17 mg/kg, time infinity, route oral; settings: in vivo
# Summary of the method: as §1
smiles,measurement,setting,value
Cc1ccccc1CO[P@](=O)(N[C@@H](C)C(=O)OC(C)C)OC[C@H]1O[C@@H](n2cc(F)c(=O)[nH]c2=O)C[C@@H]1O,Activity,Mus musculus [1],Non-toxic
same,AUC,Plasma [2],26 ng·h/mL
same,Drug metabolism,Liver [3],tde
same,Drug metabolism,Liver [4],metabolite_detected
same,Ratio AUC,[5],20.9
same,half-life,[6],< 4.98 min
same,Cmax,Liver [7],139 ng/g
same,Activity,Mus musculus [8],25.9 g
same,Cmax,Plasma [9],17 ng/mL
same,Ratio AUC,[10],17.4
same,AUC,Plasma [11],316 ng·h/mL
